In ChEMBL document CHEMBL2057162, “Synthesis and antitumor efficacy of a β-glucuronidase-responsive albumin-binding prodrug of doxorubicin” (J Med Chem, 2012):

Columns and labels:
Mus musculus [1] = test: Nephrotoxicity in C57BL/6 mouse xenografted with mouse LLC cells at 13.7 umol/kg, iv administered on day 4 and day 11 after tumor transplantation measured on day 17 by hematoxylin eosin staining method; format: toxicity, organism-based; conditions: in vivo
Summary of the method: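 Kidneys from LLC-bearing mice dosed iv on days 4 and 11 were sectioned and stained with hematoxylin eosin. Renal tissue examined microscopically alongside untreated controls.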

[2] = Antiproliferative activity against human U87MG cells after 48 hrs by XTT assay; format: functional, cell-based, U-87MG ATCC; conditions: U-87 MG
Summary of the method: (§1)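 Human H290, MDA-MB-231 and U87-MG and murine LLC tumour cell lines treated 48 h, with or without β-glucuronidase in the culture medium. IC50 derived from cell viability assays; highest tested dose 2 μM.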

MDA-MB-231 = test: Antiproliferative activity against human MDA-MB-231 cells after 48 hrs by XTT assay; format: functional, cell-based; conditions: MDA-MB-231, 48 h
Summary of the method: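 Human MDA-MB-231 tumour cells were exposed to drug for 48 h, with or without β-glucuronidase added to the culture medium. Viability read-out gave IC50 in nM. Highest prodrug concentration tested was 2 μM.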

[3] = test system: Lewis lung carcinoma cell line; test: Antiproliferative activity against mouse LLC cells after 48 hrs by XTT assay; format: functional, cell-based; summary of the method: as §1
Mus musculus [4] = test: Toxicity in C57BL/6 mouse xenografted with mouse LLC cells assessed as change in body weight at 13.7 umol/kg, iv administered on day 4 and day 11 after tumor transplantation measured on day 17; format: organism-based; conditions: in vivo
Summary of the method: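 Subcutaneous murine LLC-bearing mice given two iv doses on days 4 and 11 after transplantation: 2 × 13.7 μmol/kg doxorubicin or 2 × 43.6 μmol/kg prodrug. Body weight change (%) and mortality recorded, 8 mice per group.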

[5] = test system: Lewis lung carcinoma cell line; test: Antitumor activity against mouse LLC cells xenografted in C57BL/6 mouse assessed as decrease in tumor volume at 13.7 umol/kg, iv administered on day 4 and day 11 after tumor transplantation measured on day 17; format: functional
Summary of the method: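 Murine LLC tumours grown subcutaneously in mice. Two iv injections on days 4 and 11 after transplantation: doxorubicin 2 × 13.7 μmol/kg, glucuronide prodrugs 2 × 43.6 μmol/kg. T/C = mean relative tumour volume of treated group / mean relative tumour volume of control group. Minimal T/C reported with the day it was reached; 8 mice per group.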

[6] = Antiproliferative activity against human NCI-H290 cells after 48 hrs by XTT assay; format: functional, cell-based; conditions: NCI-H290, 48 h; summary of the method: as §1

In the case of COc1cccc2c1C(=O)c1c(O)c3c(c(O)c1C2=O)C[C@@](O)(C(=O)CO)C[C@@H]3O[C@H]1C[C@H](N)[C@H](O)[C@H](C)O1 [DOXORUBICIN], the Activity (Mus musculus [1]) is reported as “Toxic”, the IC50 [2] is reported as 790 nM and the IC50 (MDA-MB-231) is reported as 340 nM. It also gave an IC50 [3] of 207 nM, an Activity (Mus musculus [4]) of -21% and a T/C [5] of 31%. It also gave an IC50 [6] of 320 nM.
